Measured values taken from ChEMBL document CHEMBL1145628, “New tetrazole-based selective anandamide uptake inhibitors” (Bioorg Med Chem Lett, 2008).

Legend:
[1] = target: T1, Diacylglycerol lipase-alpha (Homo sapiens, UniProt Q9Y4D2); assay: Inhibition of human DAGLalpha mediated sn-1-[14C]oleoyl-2-arachidonoyl-glycerol hydrolysis to 2-AG in COS cell
T1 sequence (Q9Y4D2 whole entry): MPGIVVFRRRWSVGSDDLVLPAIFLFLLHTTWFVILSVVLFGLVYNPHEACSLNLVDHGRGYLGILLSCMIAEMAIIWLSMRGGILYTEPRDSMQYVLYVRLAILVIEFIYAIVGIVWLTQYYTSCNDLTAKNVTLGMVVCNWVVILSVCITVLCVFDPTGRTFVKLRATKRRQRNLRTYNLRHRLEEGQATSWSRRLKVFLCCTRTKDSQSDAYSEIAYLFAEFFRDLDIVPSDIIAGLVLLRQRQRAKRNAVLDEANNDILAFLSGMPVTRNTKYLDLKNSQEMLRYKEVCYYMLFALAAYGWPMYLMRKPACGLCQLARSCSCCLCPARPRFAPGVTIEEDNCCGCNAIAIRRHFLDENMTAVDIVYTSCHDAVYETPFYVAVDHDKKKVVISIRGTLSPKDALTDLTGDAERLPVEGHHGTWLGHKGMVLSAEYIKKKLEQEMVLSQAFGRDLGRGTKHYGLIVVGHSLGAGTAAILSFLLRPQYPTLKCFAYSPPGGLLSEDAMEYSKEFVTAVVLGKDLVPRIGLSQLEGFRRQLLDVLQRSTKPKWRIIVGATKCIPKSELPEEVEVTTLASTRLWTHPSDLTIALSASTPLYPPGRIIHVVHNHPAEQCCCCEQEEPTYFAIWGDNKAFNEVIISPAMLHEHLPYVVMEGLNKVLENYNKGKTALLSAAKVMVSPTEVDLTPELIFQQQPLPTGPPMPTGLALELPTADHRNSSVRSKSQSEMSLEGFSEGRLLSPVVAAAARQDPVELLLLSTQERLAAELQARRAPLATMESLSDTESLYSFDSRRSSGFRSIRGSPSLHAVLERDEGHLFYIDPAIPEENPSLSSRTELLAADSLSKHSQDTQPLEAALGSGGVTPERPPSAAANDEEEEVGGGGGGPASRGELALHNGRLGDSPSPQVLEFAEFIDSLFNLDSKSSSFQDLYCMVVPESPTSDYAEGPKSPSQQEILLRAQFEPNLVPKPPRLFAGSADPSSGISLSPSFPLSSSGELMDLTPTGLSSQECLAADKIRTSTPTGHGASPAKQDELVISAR
Method in brief: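 Substrate: sn-1-[14C]oleoyl-2-arachidonoyl-glycerol. Conversion into 2-AG and [14C]oleic acid was followed using membranes of COS cells overexpressing human recombinant DAGLα; n = 4 means.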

[2] = target: T2, Transient receptor potential cation channel subfamily V member 1 (Homo sapiens, UniProt Q8NER1); assay: Agonist activity at human TRPV1 channel expressed in human HEK293 cells assessed as elevation in intracellular calcium flux; type: functional, cell-based
T2 sequence (Q8NER1 whole entry): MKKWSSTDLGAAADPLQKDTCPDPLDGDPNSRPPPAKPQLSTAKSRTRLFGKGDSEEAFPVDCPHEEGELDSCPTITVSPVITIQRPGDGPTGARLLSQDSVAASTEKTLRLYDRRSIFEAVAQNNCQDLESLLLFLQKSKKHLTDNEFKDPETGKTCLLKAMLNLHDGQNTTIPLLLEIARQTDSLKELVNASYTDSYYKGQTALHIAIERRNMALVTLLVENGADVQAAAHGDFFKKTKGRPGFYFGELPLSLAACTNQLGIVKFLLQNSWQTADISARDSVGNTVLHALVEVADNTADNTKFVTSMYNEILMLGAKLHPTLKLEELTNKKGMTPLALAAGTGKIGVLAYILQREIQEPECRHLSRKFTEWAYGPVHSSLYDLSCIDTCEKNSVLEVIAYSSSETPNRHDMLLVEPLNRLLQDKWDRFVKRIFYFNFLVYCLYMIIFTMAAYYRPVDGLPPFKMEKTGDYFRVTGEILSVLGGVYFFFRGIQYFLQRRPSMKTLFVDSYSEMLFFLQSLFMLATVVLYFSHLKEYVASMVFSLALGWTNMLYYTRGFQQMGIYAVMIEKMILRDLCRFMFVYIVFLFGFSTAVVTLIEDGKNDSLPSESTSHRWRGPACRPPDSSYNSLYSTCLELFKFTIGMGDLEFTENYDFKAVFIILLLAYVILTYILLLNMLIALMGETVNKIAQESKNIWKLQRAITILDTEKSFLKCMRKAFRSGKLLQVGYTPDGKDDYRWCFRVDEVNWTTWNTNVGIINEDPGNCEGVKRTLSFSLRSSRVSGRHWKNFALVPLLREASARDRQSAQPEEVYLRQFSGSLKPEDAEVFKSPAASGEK
Method in brief: (§1)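 HEK-293 cells overexpressing TRPV1 were used, with intracellular Ca2+ elevation as the read-out. The single-point value is the effect of 10 µM compound as percent of the Ca2+ response to 4 µM ionomycin. Data are means of 4 separate determinations.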

Cannabinoid receptor 2 = Cannabinoid receptor 2 (Homo sapiens, UniProt P34972); assay: Binding affinity to human CB2 receptor expressed in COS cells; type: cell-based
Sequence of Cannabinoid receptor 2 (P34972 whole entry): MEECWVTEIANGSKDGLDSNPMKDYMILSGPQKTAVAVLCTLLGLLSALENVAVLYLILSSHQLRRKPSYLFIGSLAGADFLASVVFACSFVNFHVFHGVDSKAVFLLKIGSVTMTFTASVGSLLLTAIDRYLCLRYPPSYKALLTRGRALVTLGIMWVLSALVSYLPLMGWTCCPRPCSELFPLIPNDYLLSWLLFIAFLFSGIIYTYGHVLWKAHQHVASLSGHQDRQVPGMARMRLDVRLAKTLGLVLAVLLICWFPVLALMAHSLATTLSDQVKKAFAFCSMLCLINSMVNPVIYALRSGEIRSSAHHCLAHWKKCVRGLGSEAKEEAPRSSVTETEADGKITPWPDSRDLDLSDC
Method in brief: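 Human CB2 receptor expressed by transfection in COS cells. Each value is the mean of 4 separate determinations.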

[3] = target: Transient receptor potential cation channel subfamily A member 1 (Rattus norvegicus, UniProt Q6RI86); assay: Agonist activity at rat TRPA1 channel expressed in human HEK293 cells assessed as elevation in intracellular calcium flux; type: functional, cell-based
Sequence of Transient receptor potential cation channel subfamily A member 1 (Q6RI86 whole entry): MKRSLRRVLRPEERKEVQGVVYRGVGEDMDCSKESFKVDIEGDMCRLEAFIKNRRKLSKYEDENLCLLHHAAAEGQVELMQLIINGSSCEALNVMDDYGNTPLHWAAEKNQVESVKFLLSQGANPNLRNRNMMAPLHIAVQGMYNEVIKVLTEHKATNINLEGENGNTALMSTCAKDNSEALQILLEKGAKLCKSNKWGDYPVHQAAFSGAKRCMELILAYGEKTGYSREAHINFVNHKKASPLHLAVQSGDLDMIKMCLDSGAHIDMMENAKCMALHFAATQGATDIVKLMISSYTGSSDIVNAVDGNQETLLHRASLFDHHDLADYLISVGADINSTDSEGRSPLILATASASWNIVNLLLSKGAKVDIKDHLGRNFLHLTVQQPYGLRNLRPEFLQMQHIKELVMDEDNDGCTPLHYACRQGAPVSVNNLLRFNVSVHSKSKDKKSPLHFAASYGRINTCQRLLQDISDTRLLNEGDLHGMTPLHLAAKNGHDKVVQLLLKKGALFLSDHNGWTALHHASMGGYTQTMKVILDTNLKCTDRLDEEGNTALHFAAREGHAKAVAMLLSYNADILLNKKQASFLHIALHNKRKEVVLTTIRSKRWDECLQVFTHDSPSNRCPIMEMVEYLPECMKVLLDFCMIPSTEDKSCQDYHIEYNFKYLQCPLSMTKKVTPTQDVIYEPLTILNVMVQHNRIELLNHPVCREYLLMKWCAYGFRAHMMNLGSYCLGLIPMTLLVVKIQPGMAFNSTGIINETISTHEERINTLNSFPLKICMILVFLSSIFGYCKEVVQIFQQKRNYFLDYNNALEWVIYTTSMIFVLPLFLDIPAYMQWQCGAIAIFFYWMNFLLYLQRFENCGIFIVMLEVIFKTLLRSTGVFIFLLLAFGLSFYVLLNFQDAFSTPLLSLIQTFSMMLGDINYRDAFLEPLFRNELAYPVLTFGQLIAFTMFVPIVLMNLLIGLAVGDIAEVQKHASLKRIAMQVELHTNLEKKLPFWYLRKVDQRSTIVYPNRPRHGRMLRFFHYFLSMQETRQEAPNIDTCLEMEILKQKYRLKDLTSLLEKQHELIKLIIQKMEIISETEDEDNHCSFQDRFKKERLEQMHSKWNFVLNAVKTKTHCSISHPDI
Method in brief: (§2)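 Stably rat TRPA1-transfected HEK-293 cells, grown 3 days, were loaded with 4 µM Fluo4-AM plus 0.02% Pluronic for 1 h at room temperature. They were washed and resuspended in Tyrode's buffer pH 7.4, and [Ca2+]i was read under stirring (ex 488/em 516 nm) before and after compound addition. EC50 is the half-maximal [Ca2+]i rise. Efficacy (100 µM compound) is expressed relative to 100 µM mustard oil; n = 4 means.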

RBL-2H3 = assay: Inhibition of [14C]anandamide uptake in rat RBL-2H3; type: functional, cell-based
Method in brief: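 Uptake of [14C]anandamide was measured in intact RBL-2H3 cells; means of n = 4.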

Cannabinoid receptor 1 = Cannabinoid receptor 1 (Homo sapiens, UniProt P21554); assay: Binding affinity to human CB1 receptor expressed in COS cells; type: cell-based
Sequence of Cannabinoid receptor 1 (P21554 whole entry): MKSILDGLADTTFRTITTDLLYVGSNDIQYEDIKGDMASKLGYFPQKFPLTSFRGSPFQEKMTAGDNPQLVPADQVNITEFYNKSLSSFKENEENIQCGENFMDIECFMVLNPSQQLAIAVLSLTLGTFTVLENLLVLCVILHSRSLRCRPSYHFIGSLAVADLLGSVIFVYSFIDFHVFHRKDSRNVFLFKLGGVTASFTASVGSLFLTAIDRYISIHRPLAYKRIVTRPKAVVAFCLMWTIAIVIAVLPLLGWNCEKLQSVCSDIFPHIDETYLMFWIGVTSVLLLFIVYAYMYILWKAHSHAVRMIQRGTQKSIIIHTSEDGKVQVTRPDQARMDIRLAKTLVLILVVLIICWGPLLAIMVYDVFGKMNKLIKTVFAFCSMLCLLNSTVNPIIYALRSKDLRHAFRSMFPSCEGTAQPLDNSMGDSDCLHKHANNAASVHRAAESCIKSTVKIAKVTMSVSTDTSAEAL
Method in brief: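 Tested at CB1 receptors in transfected COS cells; means of 4 separate determinations.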

[4] = target: T3, Fatty-acid amide hydrolase 1 (Rattus norvegicus, UniProt P97612); assay: Inhibition of rat brain FAAH mediated [14C]anandamide hydrolysis
T3 sequence (P97612 whole entry): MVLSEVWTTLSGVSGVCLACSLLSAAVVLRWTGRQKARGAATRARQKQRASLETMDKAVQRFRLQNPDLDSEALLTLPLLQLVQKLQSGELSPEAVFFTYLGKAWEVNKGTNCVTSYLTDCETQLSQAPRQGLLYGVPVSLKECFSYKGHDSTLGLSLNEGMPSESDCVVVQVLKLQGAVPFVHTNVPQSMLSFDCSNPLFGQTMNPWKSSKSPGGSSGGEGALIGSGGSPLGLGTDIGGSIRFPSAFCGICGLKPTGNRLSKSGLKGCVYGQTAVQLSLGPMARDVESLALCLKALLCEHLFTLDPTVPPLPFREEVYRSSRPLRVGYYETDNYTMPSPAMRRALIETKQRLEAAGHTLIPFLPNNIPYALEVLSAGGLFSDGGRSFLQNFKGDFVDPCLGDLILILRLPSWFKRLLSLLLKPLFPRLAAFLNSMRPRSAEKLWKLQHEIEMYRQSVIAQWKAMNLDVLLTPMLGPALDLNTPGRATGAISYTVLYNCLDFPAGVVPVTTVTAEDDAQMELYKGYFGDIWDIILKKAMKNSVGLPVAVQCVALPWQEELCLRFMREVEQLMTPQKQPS
Method in brief: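 Hydrolysis of [14C]anandamide was measured with rat brain membranes as the enzyme source; means of n = 4.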

[5] = target: Transient receptor potential cation channel subfamily A member 1 (Rattus norvegicus) (UniProt Q6RI86); assay: Agonist activity at rat TRPA1 channel expressed in human HEK293 cells assessed as elevation in intracellular calcium flux at 100 uM relative to mustard oil; type: functional, cell-based; method in brief: as §2
Sequence of Transient receptor potential cation channel subfamily A member 1 (Rattus norvegicus) (Q6RI86 whole entry): as the sequence (Q6RI86 whole entry) above

[6] = target: T2, Transient receptor potential cation channel subfamily V member 1; assay: Agonist activity at human TRPV1 channel expressed in human HEK293 cells assessed as elevation in intracellular calcium flux at 10 uM relative to ionomycin; type: functional, cell-based; method in brief: as §1
[7] = Inhibition of human MAGL mediated [14C]2-AG hydrolysis in COS cell; type: cell-based
Method in brief: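 Enzyme source was cytosolic fractions of COS cells (MAGL-expressing), with hydrolysis of [14C]2-AG as the read-out; means of 4 determinations.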

SMILES | IC50 [1] [µM] | EC50 [2] [µM] | Ki (Cannabinoid receptor 2) [µM] | EC50 [3] [µM] | IC50 (RBL-2H3) [µM] | Ki (Cannabinoid receptor 1) [µM] | IC50 [4] [µM] | Efficacy [5] [%] | Efficacy [6] [%] | IC50 [7] [µM]
COC(=O)Cn1nnc(CNC(=O)c2ccc(-c3ccccc3)cc2)n1 | > 10 | > 100 | > 10 | > 100 | > 25 | > 10 | > 50 | 0 | 2.2 | > 10
CN(C)C(=O)Cn1nnc(Cc2ccc(-c3ccccc3)cc2)n1 | > 10 | > 100 | > 10 | > 100 | > 25 | > 10 | > 50 | 0 | 5.3 | > 10
CN(C)C(=O)Cn1nnc(CNC(=O)c2ccc(-c3ccccc3)cc2)n1 | > 10 | > 100 | > 10 | > 100 | 2.3 | > 10 | > 50 | 0 | 1.2 | > 10
N#CCn1nnc(Cc2ccc(-c3ccccc3)cc2)n1 | > 10 | > 100 | 6.2 | 16.2 | 5.1 | > 10 | > 50 | 102 | 0 | > 10
COC(=O)Cn1nnc(Cc2ccc(-c3ccccc3)cc2)n1 | > 10 | > 100 | 8.1 | > 100 | > 25 | > 10 | > 50 | 36 | 0 | > 10
N#CCn1nnc(CNC(=O)c2ccc(-c3ccccc3)cc2)n1 | > 10 | > 100 | > 10 | > 100 | > 25 | > 10 | > 50 | 0 | 2.6 | > 10
N#CCn1nnnc1Cc1ccc(-c2ccccc2)cc1 | > 10 | > 100 | > 10 | 26.3 | 24.8 | > 10 | > 50 | 83.2 | 5.4 | > 10
CC(=O)Cn1nnnc1Cc1ccc(-c2ccccc2)cc1 | > 10 | > 100 | > 10 | > 100 | 5 | > 10 | > 50 | 11.4 | 0 | > 10
N#CCn1nnnc1CNC(=O)c1ccc(-c2ccccc2)cc1 | > 10 | > 100 | > 10 | > 100 | > 25 | > 10 | > 50 | 0 | 6.3 | > 10
